Source: ChEMBL document CHEMBL1142455, “Synthesis and biological evaluation of immunosuppressive agent DZ2002 and its stereoisomers” (Bioorg Med Chem, 2008)
The source made the active and inactive calls. No cut-off for these calls is given here.

What was measured:
[1] = test system: Splenic lymphocyte; experiment: Immunosuppressive activity in BALB/c mouse splenic lymphocytes co-cultured with C57BL/6 mouse splenic lymphocytes assessed as inhibition of cell proliferation after 72 hrs by mixed lymphocyte reaction assay; assay type: functional, cell-based
Method in brief: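 Stimulator BALB/c splenic lymphocytes (1 × 10⁷ cells/mL) were γ-irradiated with ⁶⁰Co for 7 min. They were co-cultured with fresh C57BL/6 splenic responder lymphocytes and compound at 25, 50 or 100 μM in RPMI 1640 with FCS for 72 h at 37 °C under 5% CO₂. Cells were then pulsed with [³H]thymidine for another 24 h to read proliferation.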

[2] = Inhibition of rabbit erythrocyte SAHase by DTNB-coupled assay; set-up: species or system Oryctolagus cuniculus
Method in brief: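 SAHase hydrolytic activity was measured by DTNB-coupled assay. Enzyme and compound were preincubated in phosphate buffer, pH 8.0, for 10 min before the reaction was started.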

[3] = Cytotoxicity against BALB/c mouse splenic lymphocytes co-cultured with C57BL/6 mouse splenic lymphocytes assessed as reduction of cell viability after 72 hrs; assay type: cell-based, Splenic lymphocyte; details: BALB/c and C57BL/6, mouse

IC50 [2] [µM] | SMILES | Activity [1] | CC50 at 72 h [3] [µM]
61.3 | COC(=O)[C@H](O)CCn1cnc2c(N)ncnc21 | Active | > 1000
194 | COC(=O)C(=O)CCn1cnc2c(N)ncnc21 | Active | > 1000
21.2 | COC(=O)[C@@H](O)CCn1cnc2c(N)ncnc21 | Active | > 1000
24.4 | COC(=O)C(O)CCn1cnc2c(N)ncnc21 (racemic) | Active | > 1000
